Columns and labels:
Hela = test: Antiproliferation assay; format: cell-based; settings: Homo sapiens, 24 h, read-out: IC50 = mean ± SD, Hela
Procedure, shortened: (§1)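 Cell lines were grown at 37 °C under 5% CO2 in their own media: A549 in DMEM/F12, H446 in RPMI 1640, and HeLa, MCF-7, L02 and BEAS-2B in high-glucose DMEM with L-glutamine, with 10% FBS and penicillin/streptomycin. Cells were seeded in 96-well plates and exposed to test compounds or reference agents at 37 °C for 24 h. CCK-8 was added for 2 h and absorbance read at 450 nm.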

L02 = test: Antiproliferation assay; format: cell-based; settings: Homo sapiens, L02, 24 h, read-out: IC50 = mean ± SD, L02
Procedure, shortened: as §1

MCF-7 = test: Antiproliferation assay; format: cell-based; settings: Homo sapiens, MCF7, 24 h, read-out: IC50 = mean ± SD, MCF-7
Procedure, shortened: as §1

BEAS-2B = test: Antiproliferation assay; format: cell-based; settings: Homo sapiens, 24 h, read-out: IC50 = mean ± SD, BEAS-2B
Procedure, shortened: as §1

A549 = test: Antiproliferation assay; format: cell-based; settings: Homo sapiens, A549, 24 h, read-out: IC50 = mean ± SD, A549
Procedure, shortened: as §1

H446 = test: Antiproliferation assay; format: cell-based; settings: Homo sapiens, NCI-H446, 24 h, read-out: IC50 = mean ± SD, H446
Procedure, shortened: as §1

[1] = system: PI3K/Akt pathway in A549 cells; test: Western blot of PI3K/Akt signalling pathway proteins; format: cell-based, human; settings: A549, 1.0 µM, 24 h
Procedure, shortened: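 A549 cells were treated 24 h with test compound (0.1, 0.5, 1.0 or 2.0 µM), LY294002 (1.0 µM) or a reference agent (1.0 µM). Lysates were heat-denatured in non-reducing sample buffer and quantified by Bradford assay. 20 µg protein ran on 10% SDS-PAGE, transferred to PVDF and probed for PI3K, pPI3K, Akt and pAkt with GAPDH as loading control. Detection was by ECL with densitometry.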

| Compound | IC50 (Hela) [µM] | IC50 (MCF-7) [µM] | IC50 (A549) [µM] | IC50 (H446) [µM] | IC50 (L02) [µM] | IC50 (BEAS-2B) [µM] | pPI3K/PI3K and pAkt/Akt ratio [1] |
| --- | --- | --- | --- | --- | --- | --- | --- |
| COc1cc([C@@H]2c3cc4c(cc3[C@H](OC(=O)CCCc3ccc(NS(=O)(=O)c5ccc(Br)cc5)cc3)[C@H]3COC(=O)[C@H]23)OCO4)cc(OC)c1OC [Compound E4, (5R,5aR,8aR,9R)-8-oxo-9-(3,4,5-trimethoxyphenyl)-5,5a,6,8,8a,9-hexahydrofuro [3′,4′:6,7]naphtho[2,3-d][1,3]dioxol-5-yl4-(4-((4-bromophenyl)sulfonamido)phenyl)butanoate] | 18.4 ± 0.22 | 70.91 ± 0.47 | 2.57 ± 0.98 | 17.4 ± 0.95 | > 100 | > 100 | – |
| COc1cc([C@@H]2c3cc4c(cc3[C@H](O)[C@H]3COC(=O)[C@H]23)OCO4)cc(OC)c1OC [PPT, Podophyllotoxin, reference compound] | 15.3 ± 0.58 | 11.7 ± 0.45 | 14.7 ± 1.14 | 3.69 ± 0.38 | 9.42 ± 0.74 | 8.91 ± 0.72 | – |
| CCCc1ccc(S(=O)(=O)Nc2ccc(CCCC(=O)O[C@H]3c4cc5c(cc4[C@@H](c4cc(OC)c(OC)c(OC)c4)[C@H]4C(=O)OC[C@@H]43)OCO5)cc2)cc1 [Compound E3, (5R,5aR,8aR,9R)-8-oxo-9-(3,4,5-trimethoxyphenyl)-5,5a,6,8,8a,9-hexahydrofuro [3′,4′:6,7]naphtho[2,3-d][1,3]dioxol-5-yl4-(4-((4-propylphenyl)sulfonamido)phenyl)butanoate] | 39.2 ± 0.56 | 18.7 ± 0.95 | 17.8 ± 1.11 | 11 ± 0.47 | > 100 | 73.6 ± 1.35 | – |
| COc1cc([C@@H]2c3cc4c(cc3[C@H](OC(=O)CCCc3ccc(NS(=O)(=O)c5cccc(F)c5)cc3)[C@H]3COC(=O)[C@H]23)OCO4)cc(OC)c1OC [Compound E6, (5R,5aR,8aR,9R)-8-oxo-9-(3,4,5-trimethoxyphenyl)-5,5a,6,8,8a,9-hexahydrofuro [3′,4′:6,7]naphtho[2,3-d][1,3]dioxol-5-yl4-(4-((3-fluorophenyl)sulfonamido)phenyl)butanoate] | 12.7 ± 0.69 | 25.9 ± 1.34 | 1.08 ± 0.32 | 6.07 ± 0.25 | > 100 | 94.3 ± 2.66 | – |
| COc1cc([C@@H]2c3cc4c(cc3[C@H](OC(=O)CCCc3ccc(NS(=O)(=O)c5ccccc5F)cc3)[C@H]3COC(=O)[C@H]23)OCO4)cc(OC)c1OC [Compound E7, (5R,5aR,8aR,9R)-8-oxo-9-(3,4,5-trimethoxyphenyl)-5,5a,6,8,8a,9-hexahydrofuro [3′,4′:6,7]naphtho[2,3-d][1,3]dioxol-5-yl4-(4-((2-fluorophenyl)sulfonamido)phenyl)butanoate] | 13.6 ± 0.71 | 18.9 ± 0.81 | 20.2 ± 0.79 | > 100 | > 100 | > 100 | – |
| COc1cc([C@@H]2c3cc4c(cc3[C@H](OC(=O)CCCc3ccc(NS(=O)(=O)c5ccc(C(F)(F)F)cc5)cc3)[C@H]3COC(=O)[C@H]23)OCO4)cc(OC)c1OC [Compound E8, (5R,5aR,8aR,9R)-8-oxo-9-(3,4,5-trimethoxyphenyl)-5,5a,6,8,8a,9-hexahydrofuro [3′,4′:6,7]naphtho[2,3-d][1,3]dioxol-5-yl4-(4-((4-(trifluoromethyl)phenyl)sulfonamido)phenyl)butanoate] | 51.8 ± 1.27 | 21.2 ± 0.52 | 19.5 ± 1.09 | 29.18 ± 0.29 | > 100 | > 100 | – |
| COc1cc([C@@H]2c3cc4c(cc3[C@H](OC(=O)CCCc3ccc(NS(=O)(=O)c5ccccc5)cc3)[C@H]3COC(=O)[C@H]23)OCO4)cc(OC)c1OC [Compound E1, (5R,5aR,8aR,9R)-8-oxo-9-(3,4,5-trimethoxyphenyl)-5,5a,6,8,8a,9-hexahydrofuro [3′,4′:6,7]naphtho[2,3-d][1,3]dioxol-5-yl 4-(4-(phenylsulfonamido)phenyl)butanoate] | > 100 | 25 ± 1.11 | 2.73 ± 0.36 | 22.9 ± 1.33 | > 100 | 83.6 ± 1.85 | – |
| O=c1cc(N2CCOCC2)oc2c(-c3ccccc3)cccc12 [LY294002, reference compound] | – | – | – | – | – | – | notable reduction |

Further lines, with some results ahead:

| IC50 (Hela) [µM] | IC50 (MCF-7) [µM] | IC50 (A549) [µM] | IC50 (H446) [µM] | Compound | IC50 (L02) [µM] | IC50 (BEAS-2B) [µM] | pPI3K/PI3K and pAkt/Akt ratio [1] |
| --- | --- | --- | --- | --- | --- | --- | --- |
| 16.9 ± 1.01 | 59.25 ± 0.42 | 7.34 ± 1.32 | 36.6 ± 1.59 | COc1cc([C@@H]2c3cc4c(cc3[C@H](OC(=O)CCCc3ccc(NS(=O)(=O)c5cc([N+](=O)[O-])ccc5C)cc3)[C@H]3COC(=O)[C@H]23)OCO4)cc(OC)c1OC [Compound E15, (5R,5aR,8aR,9R)-8-oxo-9-(3,4,5-trimethoxyphenyl)-5,5a,6,8,8a,9-hexahydrofuro [3′,4′:6,7]naphtho[2,3-d][1,3]dioxol-5-yl4-(4-((2-methyl-5-nitrophenyl)sulfonamido)phenyl)butanoate] | > 100 | 97.3 ± 1.41 | – |
| 46.7 ± 2.04 | 8.07 ± 0.63 | 27.8 ± 1.51 | 10.5 ± 2.08 | COc1cc([C@@H]2c3cc4c(cc3[C@H](OC(=O)CCCc3ccc(NS(=O)(=O)c5ccccc5[N+](=O)[O-])cc3)[C@H]3COC(=O)[C@H]23)OCO4)cc(OC)c1OC [Compound E11, (5R,5aR,8aR,9R)-8-oxo-9-(3,4,5-trimethoxyphenyl)-5,5a,6,8,8a,9-hexahydrofuro [3′,4′:6,7]naphtho[2,3-d][1,3]dioxol-5-yl4-(4-((2-nitrophenyl)sulfonamido)phenyl)butanoate] | > 100 | > 100 | – |
| 27.5 ± 2.54 | 8.4 ± 0.79 | 0.95 ± 0.22 | 7.28 ± 0.96 | COc1cc([C@@H]2c3cc4c(cc3[C@H](OC(=O)CCCc3ccc(NS(=O)(=O)c5c(F)cccc5F)cc3)[C@H]3COC(=O)[C@H]23)OCO4)cc(OC)c1OC [Compound E10, (5R,5aR,8aR,9R)-8-oxo-9-(3,4,5-trimethoxyphenyl)-5,5a,6,8,8a,9-hexahydrofuro [3′,4′:6,7]naphtho[2,3-d][1,3]dioxol-5-yl4-(4-((2,6-difluorophenyl)sulfonamido)phenyl)butanoate] | > 100 | > 100 | – |
| 36.1 ± 1.49 | 36.8 ± 0.56 | 27 ± 1.33 | 27.2 ± 2.06 | COc1cc([C@@H]2c3cc4c(cc3[C@H](OC(=O)CCCc3ccc(NS(=O)(=O)c5ccc(C)cc5)cc3)[C@H]3COC(=O)[C@H]23)OCO4)cc(OC)c1OC [Compound E12, (5R,5aR,8aR,9R)-8-oxo-9-(3,4,5-trimethoxyphenyl)-5,5a,6,8,8a,9-hexahydrofuro [3′,4′:6,7]naphtho[2,3-d][1,3]dioxol-5-yl4-(4-((4-methylphenyl)sulfonamido)phenyl)butanoate] | > 100 | 79.3 ± 1.07 | – |
| 62 ± 1.58 | 4.97 ± 0.53 | 0.55 ± 0.17 | 9.27 ± 0.74 | COc1cc([C@@H]2c3cc4c(cc3[C@H](OC(=O)CCCc3ccc(NS(=O)(=O)c5ccc(F)cc5F)cc3)[C@H]3COC(=O)[C@H]23)OCO4)cc(OC)c1OC [Compound E9, (5R,5aR,8aR,9R)-8-oxo-9-(3,4,5-trimethoxyphenyl)-5,5a,6,8,8a,9-hexahydrofuro [3′,4′:6,7]naphtho[2,3-d][1,3]dioxol-5-yl4-(4-((2,4-difluorophenyl)sulfonamido)phenyl)butanoate] | > 100 | 99.3 ± 3.53 | – |
| 51.3 ± 1.15 | 42 ± 1.35 | 4.94 ± 0.42 | 9.92 ± 0.92 | COc1cc([C@@H]2c3cc4c(cc3[C@H](OC(=O)CCCc3ccc(NS(=O)(=O)c5cccc([N+](=O)[O-])c5)cc3)[C@H]3COC(=O)[C@H]23)OCO4)cc(OC)c1OC [Compound E13, (5R,5aR,8aR,9R)-8-oxo-9-(3,4,5-trimethoxyphenyl)-5,5a,6,8,8a,9-hexahydrofuro [3′,4′:6,7]naphtho[2,3-d][1,3]dioxol-5-yl4-(4-((3-nitrophenyl)sulfonamido)phenyl)butanoate] | 48.1 ± 1.09 | > 100 | – |
| 26.8 ± 0.63 | 59.9 ± 1.71 | 11 ± 2.51 | 29.4 ± 2.54 | COc1cc([C@@H]2c3cc4c(cc3[C@H](OC(=O)CCCc3ccc(NS(=O)(=O)c5ccc([N+](=O)[O-])cc5)cc3)[C@H]3COC(=O)[C@H]23)OCO4)cc(OC)c1OC [Compound E14, (5R,5aR,8aR,9R)-8-oxo-9-(3,4,5-trimethoxyphenyl)-5,5a,6,8,8a,9-hexahydrofuro [3′,4′:6,7]naphtho[2,3-d][1,3]dioxol-5-yl4-(4-((4-nitrophenyl)sulfonamido)phenyl)butanoate] | > 100 | > 100 | – |

Reference: article PMC10896134 (Pharmaceutical Biology, 2024)
